This note sets out measurements from ChEMBL document CHEMBL2040711, “Synthesis, characterization and antimicrobial studies of some new quinoline incorporated benzimidazole derivatives” (2012).

Assay type in all cases: functional
What all share (conditions): read-out: DIZ

For assay [1], the system named is Aspergillus terreus. Kind of assay: Antifungal activity against Aspergillus terreus at 12.5 ug/ml after 72 hrs by well plate method. The procedure, abridged: (§1)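 Sabouraud agar: peptone 10 g, glucose 40 g, agar 20 g per litre water, pH 5.7. Spore suspension made from a loopful of fungus in 3 mL normal saline and lawned on 20 mL agar per dish. Excess decanted, plates dried 1 h at 37 °C. Wells punched and loaded with compound in DMSO (6.25 or 12.5 μg/mL). DMSO control. Triplicate plates held at 25 °C for 72 h. Inhibition zone diameter measured. A. terreus strain NCIM 1325.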

Assay [2] concerns Aspergillus niger. Put plainly: Antifungal activity against Aspergillus niger at 6.25 ug/ml after 72 hrs by well plate method.
The subject of assay [3] is Aspergillus niger. Put plainly: Antifungal activity against Aspergillus niger at 12.5 ug/ml after 72 hrs by well plate method.
The subject of assay [4] is Aspergillus flavus. Put plainly: Antifungal activity against Aspergillus flavus at 6.25 ug/ml after 72 hrs by well plate method.
Assay [5] relates to Aspergillus flavus. Kind of assay: Antifungal activity against Aspergillus flavus at 12.5 ug/ml after 72 hrs by well plate method.
In assay [6] the test system is Penicillium sp. Kind of assay: Antifungal activity against Penicillium sp. at 6.25 ug/ml after 72 hrs by well plate method.
In assay [7] the test system is Penicillium sp. Put plainly: Antifungal activity against Penicillium sp. at 12.5 ug/ml after 72 hrs by well plate method.
Assay [8] deals with Aspergillus terreus. Put plainly: Antifungal activity against Aspergillus terreus at 6.25 ug/ml after 72 hrs by well plate method. The procedure, abridged:
as §1

In assay [9] the test system is Staphylococcus aureus. Put plainly: Antibacterial activity against Staphylococcus aureus at 6.25 ug/ml after 24 to 48 hrs by well plate diffusion method. The procedure, abridged:
(§2)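 Agar well diffusion: 15-20 mL agar per dish, plates dried 1 h at 37 ± 2 °C in laminar flow, then seeded. Wells cut with an agar punch, each loaded with compound dissolved in DMSO (6.25 or 12.5 μg/mL). DMSO solvent control, ciprofloxacin standard. Plates in triplicate, incubated 37 ± 2 °C for 24–48 h. Inhibition zone diameter read in mm, with SD.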

Assay [10] has as its system Staphylococcus aureus. Put plainly: Antibacterial activity against Staphylococcus aureus at 12.5 ug/ml after 24 to 48 hrs by well plate diffusion method. Summed up: as §2
The subject of assay [11] is Escherichia coli. Kind of assay: Antibacterial activity against Escherichia coli at 6.25 ug/ml after 24 to 48 hrs by well plate diffusion method. The procedure, abridged: as §2
The test system of assay [12] is Escherichia coli. Put plainly: Antibacterial activity against Escherichia coli at 12.5 ug/ml after 24 to 48 hrs by well plate diffusion method. The procedure, abridged: as §2
For assay [13], the system named is Xanthomonas sp. Kind of assay: Antibacterial activity against Xanthomonas sp. at 6.25 ug/ml after 24 to 48 hrs by well plate diffusion method. Summed up: as §2
Assay [14] has as its system Xanthomonas sp. Kind of assay: Antibacterial activity against Xanthomonas sp. at 12.5 ug/ml after 24 to 48 hrs by well plate diffusion method. The procedure, abridged:
as §2

The test system of assay [15] is Salmonella sp. Kind of assay: Antibacterial activity against Salmonella sp. at 6.25 ug/ml after 24 to 48 hrs by well plate diffusion method. The procedure, abridged:
as §2

Assay [16] concerns Salmonella sp. Kind of assay: Antibacterial activity against Salmonella sp. at 12.5 ug/ml after 24 to 48 hrs by well plate diffusion method. The procedure, abridged: as §2

Turning to `OC(Cn1cncn1)(Cn1cncn1)c1ccc(F)cc1F` [FLUCONAZOLE], the zone of inhibition at 12.5 µg/mL in the assay on Aspergillus terreus [1] stood at 18 mm; in the assay with Aspergillus niger [3], 18 mm; in the assay with Aspergillus flavus [5] it was 20 mm; in the assay on Penicillium sp. [7], 21 mm. Further, the zone of inhibition at 6.25 µg/mL with Aspergillus niger [2] worked out at 14 mm; in the assay with Aspergillus flavus [4], 15 mm; in the assay with Penicillium sp. [6], 19 mm; in the assay on Aspergillus terreus [8], 16 mm.
For `Fc1ccc(-c2cc(-c3nc4ccccc4[nH]3)c3ccccc3n2)cc1`, the zone of inhibition at 12.5 µg/mL came to 14 mm in the assay with Aspergillus terreus [1]; 13 mm in the assay on Staphylococcus aureus [10]; 16 mm in the assay on Escherichia coli [12]; 12 mm in the assay on Xanthomonas sp. [14]; 15 mm in the assay with Salmonella sp. [16]; 12 mm in the assay on Aspergillus niger [3]. Moreover, the zone of inhibition at 12.5 µg/mL with Aspergillus flavus [5] was found to be 12 mm; in the assay with Penicillium sp. [7], 17 mm. In addition, the zone of inhibition at 6.25 µg/mL in the assay with Staphylococcus aureus [9] worked out at 12 mm; in the assay with Escherichia coli [11] it was 11 mm; in the assay with Xanthomonas sp. [13], 11 mm; in the assay on Salmonella sp. [15], 9 mm; in the assay on Aspergillus niger [2], 11 mm; in the assay with Aspergillus flavus [4] it was 11 mm. The results for the zone of inhibition at 6.25 µg/mL in the assay on Penicillium sp. [6] and in the assay with Aspergillus terreus [8] were 15 mm and 12 mm, respectively.
In the case of `Fc1ccc(-c2cc(-c3nc4ccc(Cl)cc4[nH]3)c3ccccc3n2)cc1`, the zone of inhibition at 12.5 µg/mL in the assay with Aspergillus terreus [1] worked out at 16 mm; with Staphylococcus aureus [10], 13 mm; in the assay with Escherichia coli [12] it was 16 mm; with Xanthomonas sp. [14], 15 mm; with Salmonella sp. [16] it was 17 mm; with Aspergillus niger [3], 18 mm. Further, the zone of inhibition at 12.5 µg/mL in the assay on Aspergillus flavus [5] is 16 mm; in the assay with Penicillium sp. [7] it was 12 mm. For the same compound, the zone of inhibition at 6.25 µg/mL in the assay with Staphylococcus aureus [9] was determined as 12 mm; in the assay with Xanthomonas sp. [13], 15 mm; in the assay on Salmonella sp. [15] it was 9 mm; in the assay with Aspergillus niger [2] it was 15 mm; in the assay with Aspergillus flavus [4] it was 11 mm; with Penicillium sp. [6] it was 12 mm. Besides, the zone of inhibition at 6.25 µg/mL with Aspergillus terreus [8] was 10 mm.
For the compound `Fc1ccc(-c2cc(-c3nc4cc(Cl)c(Cl)cc4[nH]3)c3cc(Cl)ccc3n2)cc1`, the zone of inhibition at 12.5 µg/mL in the assay with Aspergillus terreus [1] worked out at 10 mm; in the assay with Staphylococcus aureus [10], 12 mm; in the assay on Escherichia coli [12] it was 17 mm; in the assay on Xanthomonas sp. [14], 16 mm; in the assay with Salmonella sp. [16], 28 mm; in the assay with Aspergillus niger [3] it was 12 mm. The results for the zone of inhibition at 12.5 µg/mL in the assay with Aspergillus flavus [5] and in the assay with Penicillium sp. [7] were 13 mm and 19 mm, respectively. The zone of inhibition at 6.25 µg/mL in the assay on Staphylococcus aureus [9] amounted to 10 mm; with Escherichia coli [11] it was 12 mm; in the assay on Xanthomonas sp. [13], 14 mm; with Salmonella sp. [15] it was 20 mm; with Aspergillus niger [2], 12 mm; in the assay on Aspergillus flavus [4], 13 mm. The zone of inhibition at 6.25 µg/mL in the assay on Penicillium sp. [6] came to 12 mm; in the assay with Aspergillus terreus [8] it was 9 mm.
With `Fc1ccc(-c2cc(-c3nc4cc(Cl)c(Cl)cc4[nH]3)c3cc(F)ccc3n2)cc1`, the zone of inhibition at 12.5 µg/mL with Aspergillus terreus [1] was 9 mm; in the assay with Staphylococcus aureus [10], 15 mm; in the assay with Escherichia coli [12] it was 12 mm; with Xanthomonas sp. [14] it was 16 mm; in the assay with Salmonella sp. [16], 12 mm; in the assay on Aspergillus niger [3] it was 13 mm. Moreover, the zone of inhibition at 12.5 µg/mL was found to be 15 mm with Aspergillus flavus [5] and 12 mm with Penicillium sp. [7]. The zone of inhibition at 6.25 µg/mL in the assay on Staphylococcus aureus [9] was 14 mm; with Xanthomonas sp. [13], 12 mm; in the assay with Salmonella sp. [15], 9 mm; with Aspergillus niger [2], 10 mm; with Aspergillus flavus [4], 12 mm.
As for `Fc1ccc(-c2cc(-c3nc4cc(Cl)c(Cl)cc4[nH]3)c3ccccc3n2)cc1`, the zone of inhibition at 12.5 µg/mL amounted to 11 mm in the assay with Aspergillus terreus [1]; 16 mm with Staphylococcus aureus [10]; 16 mm with Escherichia coli [12]; 22 mm in the assay with Xanthomonas sp. [14]; 12 mm in the assay with Salmonella sp. [16]; 12 mm in the assay on Aspergillus niger [3]. Also, the zone of inhibition at 12.5 µg/mL with Aspergillus flavus [5] is 10 mm; in the assay with Penicillium sp. [7], 12 mm. The zone of inhibition at 6.25 µg/mL with Staphylococcus aureus [9] worked out at 12 mm; with Escherichia coli [11], 12 mm; with Xanthomonas sp. [13], 20 mm; in the assay on Salmonella sp. [15], 11 mm; in the assay on Aspergillus niger [2], 10 mm; in the assay on Aspergillus flavus [4] it was 10 mm. For the same compound, the zone of inhibition at 6.25 µg/mL in the assay with Penicillium sp. [6] was 12 mm; in the assay with Aspergillus terreus [8], 10 mm.
With `Fc1ccc(-c2cc(-c3nc4ncccc4[nH]3)c3cc(F)ccc3n2)cc1`, the zone of inhibition at 12.5 µg/mL with Aspergillus terreus [1] stood at 15 mm; in the assay with Staphylococcus aureus [10], 12 mm; in the assay with Escherichia coli [12] it was 13 mm; in the assay with Xanthomonas sp. [14], 16 mm; in the assay with Salmonella sp. [16], 13 mm; with Aspergillus niger [3], 13 mm. Besides, the zone of inhibition at 12.5 µg/mL with Aspergillus flavus [5] came out at 14 mm; with Penicillium sp. [7], 15 mm. In addition, the zone of inhibition at 6.25 µg/mL in the assay with Staphylococcus aureus [9] was 12 mm; in the assay with Xanthomonas sp. [13], 15 mm; in the assay with Salmonella sp. [15], 13 mm; with Aspergillus niger [2], 11 mm; in the assay with Aspergillus flavus [4], 11 mm; in the assay on Penicillium sp. [6], 14 mm. The zone of inhibition at 6.25 µg/mL in the assay on Aspergillus terreus [8] worked out at 10 mm.
